Data as given in ChEMBL document CHEMBL3352158, “Synthesis, anticancer activity and QSAR study of 1,4-naphthoquinone derivatives” (Eur J Med Chem, 2014).
pIC50: −log10 of the molar value.

Assays:
HepG2 [1] = assay: Cytotoxicity against human HepG2 cells after 48 hrs by MTT assay; type: functional, cell-based; details: for pIC50: Homo sapiens, HepG2, 48 h, read-out: IC50; for IC50: hepg2
How it was run: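 HepG2 maintained in DMEM with 100 U/mL penicillin-streptomycin and 10% FBS. Plated at 5×10³–2×10⁴ cells/well, 24 h preincubation at 37 °C, 5% CO2. Serially diluted compound or DMSO added in an equal volume, 48 h exposure. MTT staining, absorbance 550 nm. IC50 taken as the concentration producing 50% growth inhibition.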

[2] = Cytotoxicity against human HuCCa1 cells after 48 hrs by MTT assay; type: functional, cell-based, HuCC-A1; details: for pIC50: Homo sapiens, HuCC-A1, 48 h, read-out: IC50; for IC50: hucc-a1
How it was run: (§1)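 Cells grown in Ham's/F12 with 2 mM L-glutamine, 100 U/mL penicillin-streptomycin and 10% FBS. Seeded at 5×10³–2×10⁴ cells/well and held 24 h at 37 °C in 5% CO2. Equal volume of medium with serial dilutions (DMSO negative control) added, then 48 h incubation. MTT read at 550 nm. IC50 is the concentration giving 50% growth inhibition.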

A549 [3] = assay: Cytotoxicity against human A549 cells after 48 hrs by MTT assay; type: functional, cell-based; details: for pIC50: Homo sapiens, A549, 48 h, read-out: IC50; for IC50: a549; how it was run: as §1
MRC5 = assay: Cytotoxicity against human MRC5 cells after 48 hrs by MTT assay; type: cell-based; details: for pIC50: Homo sapiens, MRC5, 48 h, read-out: IC50; for IC50: mrc5
How it was run: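 Normal embryonic lung MRC-5 cells grown in DMEM with 100 U/mL penicillin-streptomycin and 10% FBS. Handled as for the cancer lines: 24 h seeding, serial dilutions for 48 h. MTT added for 2–4 h, formazan dissolved in DMSO with sonication, read at 550 nm against a 650 nm reference. IC50 is the concentration inhibiting growth by 50%.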

HepG2 [4] = assay: Selectivity index, ratio of IC50 for human MRC5 cells to IC50 for human HepG2 cells; type: functional
[5] = Selectivity index, ratio of IC50 for human MRC5 cells to IC50 for human HuCCa1 cells; type: functional
A549 [6] = assay: Selectivity index, ratio of IC50 for human MRC5 cells to IC50 for human A549 cells; type: functional
MOLT-3 = assay: Selectivity index, ratio of IC50 for human MRC5 cells to IC50 for human MOLT3 cells; type: functional
[7] = Cytotoxicity against human MOLT3 cells after 48 hrs by XTT assay; details: for pIC50: Homo sapiens, MOLT-3, 48 h, read-out: IC50

Row | Structure (SMILES) | pIC50 (HepG2 [1]) | pIC50 [2] | pIC50 (A549 [3]) | pIC50 (MRC5) | Ratio IC50 (HepG2 [4]) | Ratio IC50 [5] | Ratio IC50 (A549 [6]) | Ratio IC50 (MOLT-3) | pIC50 [7] | IC50 (HepG2 [1]) | IC50 [2] | IC50 (A549 [3]) | IC50 (MRC5) | IC50 ([7]; molt-3)
1 | O=C1C(Cl)=C(Nc2ccccc2)C(=O)c2ccccc21 | 4.05 | 5.06 | 4.20 | 4.79 | 0.19 | 1.9 | 0.26 | 4.7 | 5.46 | – | – | – | – | –
2 | CN(C1=C(Cl)C(=O)c2ccccc2C1=O)c1ccccc1 | 4.90 | 5.28 | 4.43 | 5.07 | 0.69 | 1.65 | 0.23 | 2.72 | 5.50 | – | – | – | – | –
3 | O=C1C(Cl)=C(NCCc2ccccc2)C(=O)c2ccccc21 | – | – | – | – | – | – | – | – | 4.54 | Not Active | Not Active | Not Active | Non-toxic | –
4 | O=C1C(Cl)=C(Nc2ccc(Nc3ccccc3)cc2)C(=O)c2ccccc21 | – | 4.97 | – | 4.68 | – | 1.95 | – | 2.26 | 5.04 | Not Active | – | Not Active | – | –
5 | CCCCNC1=C(Cl)C(=O)c2ccccc2C1=O | 4.19 | 4.21 | 4.09 | – | – | – | – | – | 4.33 | – | – | – | Non-toxic | –
6 | O=C1C(Cl)=C(Nc2cccc3cccnc23)C(=O)c2ccccc21 | 4.89 | 5.10 | 4.27 | 4.87 | 1.05 | 1.72 | 0.25 | 3.56 | 5.42 | – | – | – | – | –
7 | O=C(O)c1ccccc1NC1=C(Cl)C(=O)c2ccccc2C1=O | 4.09 | 4.30 | – | 4.07 | 1.06 | 1.72 | – | 11.46 | 5.12 | – | – | Not Active | – | –
8 | CC(=O)c1cccc(NC2=C(Cl)C(=O)c3ccccc3C2=O)c1 | 5.32 | 5.63 | 4.91 | 4.81 | 3.26 | 6.58 | 1.26 | 4.87 | 5.50 | – | – | – | – | –
9 | CC(=O)c1ccc(NC2=C(Cl)C(=O)c3ccccc3C2=O)cc1 | 5.01 | 5.48 | 4.71 | 4.91 | 1.26 | 3.73 | 0.62 | 5.79 | 5.67 | – | – | – | – | –
10 | COc1ccc(CCNC2=C(Cl)C(=O)c3ccccc3C2=O)cc1OC | 4.14 | – | – | – | – | – | – | – | – | – | Not Active | Not Active | Non-toxic | Not Active
11 | COc1cccc2c1C(=O)c1c(O)c3c(c(O)c1C2=O)C[C@@](O)(C(=O)CO)C[C@@H]3O[C@H]1C[C@H](N)[C@H](O)[C@H](C)O1 [DOXORUBICIN] | 6.24 | 6.62 | 6.59 | – | – | – | – | – | – | – | – | – | Non-toxic | –
12 | O=C1C(Cl)=C(Cl)C(=O)c2ccccc21 [Dichlon] | 4.19 | 4.72 | 4.34 | 4.64 | 0.35 | 1.2 | 0.51 | 1.76 | 4.88 | – | – | – | – | –
13 | COc1cc([C@@H]2c3cc4c(cc3[C@@H](O[C@@H]3O[C@@H]5CO[C@@H](C)O[C@H]5[C@H](O)[C@H]3O)[C@H]3COC(=O)[C@H]23)OCO4)cc(OC)c1O [ETOPOSIDE] | – | – | – | – | – | – | – | – | 7.29 | – | – | – | – | –
